Test results reported in ChEMBL document CHEMBL1128458, “Synthesis and anticonvulsant activity of enaminones. 3. Investigations on 4'-, 3'-, and 2'-substituted and polysubstituted anilino compounds, sodium channel binding studies, and toxicity evaluations” (J Med Chem, 1995).
Calls of active or inactive are those of the source. The calls are words filed in the database; no cut-off is given here.

Legend:
Mus musculus [1] = experiment: Anticonvulsant activity; 3 indicates no activity at doses up to and including 300 mg/kg in mice.; type: functional
In short: (§1)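 Phase I screen in CF1 mice: compound suspended in 0.5% aqueous methylcellulose, given ip at 30, 100 and 300 mg/kg; MES, scMet and rotorod toxicity read at 30 min and 4 h. Class 1 = activity at 100 mg/kg or less; 2 = activity above 100 mg/kg; 3 = none up to 300 mg/kg.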

Rattus norvegicus [2] = experiment: Anticonvulsant activity was determined; 3 indicates no activity at doses up to and including 300 mg/kg in rat; type: functional
Mus musculus [3] = experiment: Anticonvulsant activity was determined in mice; 1 indicates 100 mg/kg or less; type: functional; in short: as §1
[4] = target: Sodium channel alpha subunits; brain (Types I, II, III) (Rattus norvegicus, UniProt P04775+P04774+P08104); experiment: Inhibition of [3H]BTX-B binding to neurotoxin site 2 of sodium channel of rat cerebral cortex synaptoneurosomes; type: tissue-based
In short: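 Synaptoneurosomes from rat cerebral cortex were incubated with [3H]BTX-B (2.0 nM final) in HEPES, pH 7.4 at 25 °C, with 130 mM choline chloride, at 37 °C for 45 min. Reactions were stopped by rapid vacuum filtration onto glass fibre filters, and bound radioactivity was compared with control. IC50 was read from log concentration (10–800 µM) versus percent specific binding.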

Mus musculus [5] = experiment: Effective dose for anticonvulsant activity determined in mice using subcutaneous Met test procedure. (Phase II); No protection; type: functional, organism-based
Rattus norvegicus [6] = experiment: Effective dose for anticonvulsant activity determined in rats using subcutaneous Met test procedure. (Phase VIA); No protection; type: functional, organism-based
Mus musculus [7] = experiment: Anticonvulsant activity was determined; 2 indicates at doses greater than 100 mg/kg in mice; type: functional; in short: as §1
Rattus norvegicus [8] = experiment: Anticonvulsant activity was determined; 2 indicates at doses greater than 100 mg/kg in rat; type: functional
Rattus norvegicus [9] = experiment: Anticonvulsant activity determined in rats at an oral dose of 50 mg/kg of phase VIA trials; active; type: functional
Mus musculus [10] = species: Mus musculus; experiment: Effective dose for anticonvulsant activity determined in mice using MES test procedure. (Phase II); type: functional
Mus musculus [11] = experiment: Effective dose for anticonvulsant activity determined in mice using subcutaneous Met test procedure. (Phase II); Potentiates; type: functional, organism-based
Rattus norvegicus [12] = species: Rattus norvegicus; experiment: Effective dose for anticonvulsant activity determined in rats using MES test procedure. (Phase VIA); type: functional
In short: (§2)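 Phase VIA oral dosing in male Sprague–Dawley rats; MES and scMet ED50 and TD50 in mg/kg, each read at the time of peak effect; range in parentheses.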

Mus musculus [13] = experiment: Effective dose for anticonvulsant activity determined in mice using subcutaneous Met test procedure. (Phase II); type: functional; settings: sc
Rattus norvegicus [14] = experiment: Change in kidney weight on day 2 in male rats after ip administration of 100 mg/kg; expressed as kidney weight (g/100 g of body weight); type: functional; settings: route intraperitoneal
In short: (§3)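 Male Fischer 344 rats (200-245 g), four per group, housed singly in metabolism cages; day 0 control values taken, then a single ip dose of 100 mg/kg or vehicle (25% DMSO in corn oil). Pair-fed controls. Urine volume measured at 24 h intervals. At 48 h, under ether, blood drawn from the dorsal aorta; plasma assayed for ALT/GPT and BUN; kidney and liver weighed. Means ± SE.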

Rattus norvegicus [15] = experiment: Change in liver weight determined in male rats on day 2 after ip administration of 100 mg/kg; expressed as liver weight (g/100 g of body weight); type: functional; settings: route intraperitoneal; in short: as §3
Rattus norvegicus [16] = experiment: Change in the blood urea nitrogen concentration on day 0 determined in male rats after ip administration of 100 mg/kg; Expressed as blood urea nitrogen concentration (mg %); type: functional; settings: route intraperitoneal; in short: as §3
Rattus norvegicus [17] = experiment: Change in the blood urea nitrogen concentration on day 2 determined in male rats after ip administration of 100 mg/kg; Expressed as blood urea nitrogen concentration (mg %); type: functional; settings: route intraperitoneal; in short: as §3
Rattus norvegicus [18] = experiment: ALT/GPT activity in male rats on day 2 after ip administration of 100 mg/kg.; type: functional; settings: route intraperitoneal; in short: as §3
Rattus norvegicus [19] = experiment: Effective dose for anticonvulsant activity determined in rats using subcutaneous Met test procedure. (Phase VIA); type: functional; settings: sc; in short: as §2
Rattus norvegicus [20] = experiment: Urine volume collected for biochemical tests after an ip dose of 100 mg/kg at 0 day in male rats.; type: functional; settings: route intraperitoneal; in short: as §3
Rattus norvegicus [21] = experiment: Urine volume collected for biochemical tests after an ip dose of 100 mg/kg at day 1 in male rats.; type: functional; settings: route intraperitoneal; in short: as §3
[22] = Toxic dose determined in mice using MES test procedure. (Phase II); type: toxicity; settings: mouse, in vivo
[23] = Toxic dose determined in rats using MES test procedure. (Phase VIA); type: toxicity; settings: rat, in vivo; in short: as §2
Rattus norvegicus [24] = experiment: Urine volume collected for biochemical tests after an ip dose of 100 mg/kg at day 2 in male rats.; type: functional; settings: route intraperitoneal; in short: as §3
Rattus norvegicus [25] = experiment: Anticonvulsant activity was determined in rat; 1 indicates 100 mg/kg or less; type: functional
Rattus norvegicus [26] = species: Rattus norvegicus; experiment: Effective dose for anticonvulsant activity determined in rats using MES test procedure. (Phase VIA, parentheses value indicate 95% confidence limits); type: functional; in short: as §2
[27] = Toxic dose determined in rats using MES test procedure. (Phase VIA, parentheses value indicate 95% confidence limits); type: toxicity, organism-based; settings: rat, in vivo; in short: as §2
Rattus norvegicus [28] = species: Rattus norvegicus; experiment: Protective index measured as the […].; type: functional

CCOC(=O)[C@@H]1C(=O)C=C(NNc2ccccc2)C[C@H]1C
Anticonvulsant activity (Mus musculus [1]): 3
Anticonvulsant activity (Rattus norvegicus [2]): 3

CCOC(=O)[C@@H]1C(=O)C=C(Nc2cc(C)ccc2OC)C[C@H]1C
Anticonvulsant activity (Mus musculus [3]): 1

CN1C(=O)CN=C(c2ccccc2)c2cc(Cl)ccc21 [DIAZEPAM]
IC50 [4]: 152 µM

CCOC(=O)[C@@H]1C(=O)C=C(Nc2ccc(OC)c(Cl)c2)C[C@H]1C
Anticonvulsant activity (Mus musculus [1]): 3

O=C1NC(=O)C(c2ccccc2)(c2ccccc2)N1
ED50 (Mus musculus [5]): inactive
ED50 (Rattus norvegicus [6]): inactive

COC(=O)[C@@H]1C(=O)C=C(NNc2ccccc2)C[C@H]1C
Anticonvulsant activity (Mus musculus [7]): 2
Anticonvulsant activity (Rattus norvegicus [8]): 2

COC(=O)[C@@H]1C(=O)C=C(Nc2ccccc2OC)C[C@H]1C
Anticonvulsant activity (Mus musculus [1]): 3

COC(=O)[C@@H]1C(=O)C=C(Nc2ccccc2F)C[C@H]1C
Anticonvulsant activity (Mus musculus [7]): 2

COC(=O)[C@@H]1C(=O)C=C(Nc2ccc(Cl)cc2Cl)C[C@H]1C
Anticonvulsant activity (Mus musculus [3]): 1

CCOC(=O)[C@@H]1C(=O)C=C(Nc2cc(Cl)ccc2Cl)C[C@H]1C
Anticonvulsant activity (Mus musculus [1]): 3

CCc1ccccc1NC1=CC(=O)[C@@H](C(=O)OC)[C@H](C)C1
Anticonvulsant activity (Mus musculus [3]): 1

COC(=O)[C@@H]1C(=O)C=C(Nc2ccc(OC)c(Cl)c2)C[C@H]1C
Anticonvulsant activity (Mus musculus [1]): 3

COC(=O)[C@@H]1C(=O)C=C(Nc2ccc(Cl)c(Cl)c2)C[C@H]1C
Anticonvulsant activity (Mus musculus [3]): 1

COC(=O)[C@@H]1C(=O)C=C(Nc2ccc(Cl)cn2)C[C@H]1C
Anticonvulsant activity (Mus musculus [3]): 1
Anticonvulsant activity (Rattus norvegicus [9]): 1

NC(=O)N1c2ccccc2C=Cc2ccccc21 [CARBAMAZEPINE]
ED50 (Mus musculus [10]): 8.8 mg/kg
ED50 (Mus musculus [11]): Convulsant
ED50 (Rattus norvegicus [12]): 8.5 mg/kg
ED50 (Rattus norvegicus [6]): inactive

CCC1(c2ccccc2)C(=O)NC(=O)NC1=O [PHENOBARBITAL]
IC50 [4]: 2.5 µM

COC(=O)[C@@H]1C(=O)C=C(Nc2cc(OC)ccc2Cl)C[C@H]1C
Anticonvulsant activity (Mus musculus [7]): 2

COC(=O)[C@@H]1C(=O)C=C(Nc2ccccc2Cl)C[C@H]1C
Anticonvulsant activity (Mus musculus [3]): 1

COC(=O)[C@@H]1C(=O)C=C(Nc2ccccc2[N+](=O)[O-])C[C@H]1C
Anticonvulsant activity (Mus musculus [7]): 2

COC(=O)[C@@H]1C(=O)C=C(Nc2ccccc2O)C[C@H]1C
Anticonvulsant activity (Mus musculus [1]): 3

CCOC(=O)[C@@H]1C(=O)C=C(Nc2ccc(Cl)c(Cl)c2)C[C@H]1C
Anticonvulsant activity (Mus musculus [7]): 2

COC(=O)[C@@H]1C(=O)C=C(Nc2cc(Cl)c(Cl)cc2Cl)C[C@H]1C
Anticonvulsant activity (Mus musculus [3]): 1

COC(=O)[C@@H]1C(=O)C=C(Nc2ccccc2S(N)(=O)=O)C[C@H]1C
Anticonvulsant activity (Mus musculus [1]): 3

Nc1nnc(-c2cccc(Cl)c2Cl)c(N)n1 [LAMOTRIGINE]
ED50 (Mus musculus [10]): 2.6 mg/kg
IC50 [4]: 114 µM

CCOC(=O)[C@@H]1C(=O)C=C(Nc2ccc(Cl)c(Cl)c2Cl)C[C@H]1C
Anticonvulsant activity (Mus musculus [7]): 2

COC(=O)[C@@H]1C(=O)C=C(Nc2ccccc2C(F)(F)F)C[C@H]1C
Anticonvulsant activity (Mus musculus [7]): 2

COC(=O)[C@@H]1C(=O)C=C(Nc2c(Cl)cccc2Cl)C[C@H]1C
Anticonvulsant activity (Mus musculus [1]): 3

COC(=O)[C@@H]1C(=O)C=C(Nc2ccccc2Br)C[C@H]1C
Anticonvulsant activity (Mus musculus [1]): 3

COC(=O)[C@@H]1C(=O)C=C(Nc2cc(Cl)ccc2Cl)C[C@H]1C
Anticonvulsant activity (Mus musculus [3]): 1

COC(=O)[C@@H]1C(=O)C=C(Nc2ccc(Cl)cc2)C[C@H]1C
ED50 (Mus musculus [13]): > 254 mg/kg
Activity (Rattus norvegicus [14]): 0.35
Activity (Rattus norvegicus [15]): 4.16
Activity (Rattus norvegicus [16]): 14%
Activity (Rattus norvegicus [17]): 14%
ALT/GPT (Rattus norvegicus [18]): 25 U/L
ED50 (Rattus norvegicus [12]): 5.8 mg/kg
ED50 (Rattus norvegicus [19]): > 190 mg/kg
Urine volume (Rattus norvegicus [20]): 13.8 mL
Urine volume (Rattus norvegicus [21]): 9.6 mL
TD50 [22]: 255 mg/kg
TD50 [23]: > 380 mg/kg
IC50 [4]: 489 µM
Urine volume (Rattus norvegicus [24]): 10.2 mL

CCOC(=O)[C@@H]1C(=O)C=C(Nc2ccccc2N)C[C@H]1C
Anticonvulsant activity (Mus musculus [1]): 3

CCOC(=O)[C@@H]1C(=O)C=C(Nc2ccc(Cl)cc2Cl)C[C@H]1C
Anticonvulsant activity (Mus musculus [3]): 1

CCOC(=O)[C@@H]1C(=O)C=C(Nc2c(Cl)cccc2Cl)C[C@H]1C
Anticonvulsant activity (Mus musculus [1]): 3

COC(=O)[C@@H]1C(=O)C=C(Nc2cc(C)ccc2OC)C[C@H]1C
Anticonvulsant activity (Mus musculus [7]): 2

COC(=O)[C@@H]1C(=O)C=C(Nc2ccccc2I)C[C@H]1C
Anticonvulsant activity (Mus musculus [3]): 1

COC(=O)[C@@H]1C(=O)C=C(Nc2ccc(Cl)c(Cl)c2Cl)C[C@H]1C
Anticonvulsant activity (Mus musculus [1]): 3

COC(=O)[C@@H]1C(=O)C=C(Nc2ccccc2C#N)C[C@H]1C
Anticonvulsant activity (Mus musculus [7]): 2

CCOC(=O)[C@@H]1C(=O)C=C(Nc2cc(Cl)c(Cl)c(Cl)c2)C[C@H]1C
Anticonvulsant activity (Mus musculus [7]): 2

CCOC(=O)[C@@H]1C(=O)C=C(Nc2cc(Cl)cc(Cl)c2)C[C@H]1C
Anticonvulsant activity (Mus musculus [1]): 3

CCOC(=O)[C@@H]1C(=O)C=C(Nc2ccccc2Cl)C[C@H]1C
Anticonvulsant activity (Mus musculus [1]): 3

COC(=O)[C@@H]1C(=O)C=C(Nc2cc(Cl)cc(Cl)c2)C[C@H]1C
Anticonvulsant activity (Mus musculus [1]): 3

COC(=O)[C@@H]1C(=O)C=C(NC2CCCCC2)C[C@H]1C
Anticonvulsant activity (Mus musculus [1]): 3
Anticonvulsant activity (Rattus norvegicus [2]): 3

COC(=O)[C@@H]1C(=O)C=C(Nc2ccccc2C)C[C@H]1C
Anticonvulsant activity (Mus musculus [1]): 3

CCOC(=O)[C@@H]1C(=O)C=C(NC2CCCCC2)C[C@H]1C
Anticonvulsant activity (Mus musculus [3]): 1
Anticonvulsant activity (Rattus norvegicus [25]): 1

CCOC(=O)[C@@H]1C(=O)C=C(Nc2ccc(Cl)cn2)C[C@H]1C
Anticonvulsant activity (Mus musculus [3]): 1
ED50 (Rattus norvegicus [26]): 12.1 mg/kg
TD50 [27]: > 344 mg/kg
PI (Rattus norvegicus [28]): 28.4
Anticonvulsant activity (Rattus norvegicus [25]): 1

COC(=O)[C@@H]1C(=O)C=C(Nc2ccc(OC(F)(F)F)cc2)C[C@H]1C
ED50 (Mus musculus [10]): 22.4 mg/kg
ED50 (Mus musculus [13]): 114 mg/kg
ED50 (Rattus norvegicus [12]): 9.3 mg/kg
ED50 (Rattus norvegicus [19]): > 79 mg/kg
TD50 [22]: 122 mg/kg
TD50 [23]: > 158 mg/kg
IC50 [4]: 170 µM

CCOC(=O)[C@@H]1C(=O)C=C(Nc2cc(Cl)c(Cl)cc2Cl)C[C@H]1C
Anticonvulsant activity (Mus musculus [1]): 3
